Bioassay records as filed in PubChem.
Scp1 inh: Scp-1 phosphatase inhibitors, primary screen, biochemical, colorimetric, uHTS. 0.88% of 340,000 active. inhibition, % at 20 µM. Carboxy-terminal domain RNA polymerase II polypeptide A small phosphatase 1 (Homo …. Recombinant Scp1, phosphopeptide, malachite green phosphate absorbance;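 active = inhibition above about 50% at 20 µM, limit read from the data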;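 note: plate controls were DMSO wells with enzyme for no effect and wells lacking enzyme for full effect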
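Material: truncated SCP-1 phosphatase (76-261aa) / Buffer or medium: 50 mM Tris acetate pH 5.5, 0.005% Tween-20, 10 mM MgCl2 / Compound dosing: one concentration, 20 µM, with 1.0% DMSO / Incubation: 45 min room-temperature reaction, 5 min colour, 30 min stabiliser / Detection: colorimetric free-phosphate detection, absorbance 630 nm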
STEP inh: STEP phosphatase inhibitors, primary screen, biochemical, fluorescence intensity, uHTS; recombinant STEP, OMFP fluorogenic substrate; inhibition, % at 20 µM; AID 588621, 2011; 0.25% of 360,000 active; Tyrosine-protein phosphatase non-receptor type 5 (Homo sapiens), P54829;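 active = inhibition at 20 µM, scaled per plate between control wells, above about 37%, limit read from the data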;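 note: 0% = DMSO with enzyme and substrate and 100% = substrate only without enzyme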
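medium = Bis-Tris buffer pH 6.0, 2.5 mM DTT, 0.005% Tween 20 | test system = STEP (striatal-enriched tyrosine phosphatase) enzyme, cell-free | measure = normalized % inhibition | compound dosing = 20 µM, 1% DMSO | also added = 25 µM OMFP | schedule = reaction 20 min, ambient temperature | measured by = fluorescence read at 480 nm ex / 540 nm em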
SUMO1-SIM PPI: modulators of SUMO1 protein-protein interactions, primary screen, biochemical, uHTS; Small ubiquitin-related modifier 1 (Homo sapiens), P63165; SUMO1 binding to a labelled peptide, TR-FRET, 1 h; inhibition, % at 20 µM; 0.33% of 360,000 active; AID 602429, 2012; in the data active = inhibition above about 37%
LMPTP block: LMPTP phosphatase inhibitors, primary screen, biochemical, fluorescence intensity, uHTS. recombinant LMPTP-A, OMFP fluorogenic substrate. inhibition, % at 20 µM. Low molecular weight phosphotyrosine protein phosphatase (Homo sapiens), P24666. 0.22% of 360,000 active;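 active = compounds that cut the enzyme signal by at least half of the control window in the single-dose screen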;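 note: plate controls were DMSO wells with enzyme plus substrate for no effect and substrate without enzyme for full effect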
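Test system: LMPTP-A phosphatase enzyme. Amount: LMPTP-A at 0.625 nM final in the reaction. Reagent: OMFP substrate, 400 µM final. Times: 50 min at room temperature. Signal: endpoint fluorescence intensity from OMFP dephosphorylation. Read-out basis: % inhibition. Benchmarks: no-enzyme and uninhibited controls.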
DNMT1 inh: human DNMT1 methyltransferase inhibitors, primary screen, biochemical, molecular beacon, fluorescence, HinP1I cleavage, uHTS. 0.83% of 360,000 active. DNA (cytosine-5)-methyltransferase 1 (Homo sapiens), P26358. AID 588458, 2011. inhibition (reported as % activation of signal), % at 10 µM; in the data active = inhibition above about 50%
Target sequence (P26358 504-1616 limits assumed): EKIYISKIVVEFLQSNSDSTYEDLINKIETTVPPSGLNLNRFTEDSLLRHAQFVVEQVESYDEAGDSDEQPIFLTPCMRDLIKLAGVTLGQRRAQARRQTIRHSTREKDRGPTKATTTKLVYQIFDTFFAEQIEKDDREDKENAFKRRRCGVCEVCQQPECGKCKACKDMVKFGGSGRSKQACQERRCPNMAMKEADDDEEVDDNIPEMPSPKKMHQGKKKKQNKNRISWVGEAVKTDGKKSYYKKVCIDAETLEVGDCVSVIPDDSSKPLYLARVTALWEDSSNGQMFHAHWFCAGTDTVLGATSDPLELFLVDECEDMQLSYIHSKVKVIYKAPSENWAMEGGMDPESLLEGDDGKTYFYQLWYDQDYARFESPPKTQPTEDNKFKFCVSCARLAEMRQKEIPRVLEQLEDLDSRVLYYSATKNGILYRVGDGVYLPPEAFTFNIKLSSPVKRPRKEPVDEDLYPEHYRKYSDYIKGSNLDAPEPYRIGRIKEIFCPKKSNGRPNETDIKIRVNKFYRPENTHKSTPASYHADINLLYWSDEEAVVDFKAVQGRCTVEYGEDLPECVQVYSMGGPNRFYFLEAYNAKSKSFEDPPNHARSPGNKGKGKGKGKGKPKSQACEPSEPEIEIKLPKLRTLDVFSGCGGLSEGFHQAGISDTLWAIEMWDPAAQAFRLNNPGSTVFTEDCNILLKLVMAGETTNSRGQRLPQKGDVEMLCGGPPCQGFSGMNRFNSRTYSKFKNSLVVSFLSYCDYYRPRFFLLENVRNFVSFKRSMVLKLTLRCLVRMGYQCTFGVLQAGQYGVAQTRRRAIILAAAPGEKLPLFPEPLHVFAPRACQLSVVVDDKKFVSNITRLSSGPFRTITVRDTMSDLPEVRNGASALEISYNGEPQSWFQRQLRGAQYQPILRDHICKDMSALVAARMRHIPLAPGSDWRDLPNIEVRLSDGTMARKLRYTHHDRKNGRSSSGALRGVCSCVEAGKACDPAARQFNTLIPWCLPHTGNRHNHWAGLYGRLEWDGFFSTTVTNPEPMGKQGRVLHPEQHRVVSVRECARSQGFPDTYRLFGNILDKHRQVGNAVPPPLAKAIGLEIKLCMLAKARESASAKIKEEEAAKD
Scp-1 conf: Scp-1 phosphatase inhibitors, retest, confirmation, biochemical, colorimetric, single concentration | shares compounds with Scp1 inh | recombinant SCP-1 catalytic domain, phosphate release, malachite green absorbance | inhibition, % at 20 µM | 61% of 2,500 active | AID 540281, 2011;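 note: plate controls were DMSO with enzyme for no effect and buffer wells lacking enzyme for full effect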
Scp-1 MG ctr: colorimetric readout interference by compounds, confirmation, artefact control for Scp-1 inhibitor project, biochemical, single concentration | shares compounds with Scp1 inh | 2,500 tested, under 10 active | Colorimetric interference counterscreen, malachite green absorbance 630 nm | apparent inhibition (interference), % at 20 µM | AID 540313, 2011;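 note: compounds added after enzyme reaction finished so only phosphate colour detection is probed; plate controls were DMSO wells with completed Scp-1 reaction for no effect and substrate wells lacking enzyme for full effect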
Scp1 DSF: Scp-1 binding by thermal shift, confirmation, orthogonal assay for Scp-1 inhibitor project, biophysical, differential scanning fluorimetry; shares compounds with Scp1 inh; Recombinant SCP1, Sypro Orange thermal shift Tm; thermal shift relative to vanadate control, % at 40 µM; 25% of 1,500 active; AID 540329, 2011;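 active = substances whose mean melting-temperature shift, as a percentage of the reference inhibitor's shift, reaches about 5.3%, limit read from the data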;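 note: 0% = Tm of DMSO wells and 100% = Tm with sodium orthovanadate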
An asterisk follows results filed as active; . = no result shown. Shown are actives, neighbours in structure and some others; about 1.7% of the full set was active somewhere.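 Rule for the calls, unless noted: active = inhibition of at least 30% at 20 µM; inactive = the rest.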

SMILES	Scp1 inh	STEP inh	SUMO1-SIM PPI	LMPTP block	DNMT1 inh	Scp-1 conf	Scp-1 MG ctr	others
CCOc1ncccc1C(=O)OCC(=O)Nc1cc(C(C)(C)C)ccc1OC	-8	2	-2	3	3	.	.
COC(=O)c1sc(N2C(=O)C(O)=C(C(=O)c3ccc(C)o3)C2c2cccs2)nc1C (stereo unspecified)	-2	8	-6	11	0	.	.
CSc1nc(NCC(C)O)c2c3c(sc2n1)CN(C)CC3 (stereo unspecified)	14	1	1	1	-1	.	.
Cc1ccc(C(c2ccc(C)c(C)c2)C(O)C2OC(=O)C(O)C2O)cc1C (stereo unspecified)	53*	0	4	3	12	23	-5
CSCCC(N=CC1=C(O)CC(C)(C)CC1=O)C(=O)O (stereo unspecified)	73*	-4	-3	1	-6	6	7
CC(C)NC(=O)N(C)C[C@H]1Oc2ccc(NC(=O)c3ccncc3)cc2C(=O)N([C@H](C)CO)C[C@@H]1C	73*	0	-5	0	7	18	-18
CCN1C(=O)[C@@H]2[C@@H](c3ccc(SC4CCCCC4)c(OC)c3)N3CCCC[C@@]3(C(=O)OC)[C@@H]2C1=O	53*	-1	-6	3	-18	-2	-7
O=C(/C=C/c1ccco1)N1CCN(S(=O)(=O)c2cccs2)CC1	58*	3	-3	7	10	47*	-4	Scp1 DSF=1
CCOC(=O)/C=C1\CN(CCC(C)C)S(=O)(=O)c2ccccc21	59*	0	-8	0	2	31*	-20	Scp1 DSF=-23
NC(=O)c1ccccc1NC(=O)/C=C/c1ccc(Cl)cc1	6	-2	0	1	0	.	.
O=C(c1cc(-c2ccccc2)nc2ccccc12)N1CCCC1	-1	0	3	0	0	.	.
C=C1CN(Cc2ccccc2)S(=O)(=O)c2ccccc21	95*	-1	2	3	12	68*	-18	Scp1 DSF=0
COc1cc(/C=C(\C#N)C(=O)Nc2cccc(C(=O)O)c2)ccc1OCc1ccc(F)cc1	56*	2	9	1	3	27	-27
C=CCn1c(=NC(=O)c2sc3ccccc3c2Cl)sc2cc(S(N)(=O)=O)ccc21	88*	2	-2	39	33	78*	-9	Scp1 DSF=-16
Cc1ccc(/C=N/NC(=O)CCCOc2ccc(Cl)cc2Cl)cc1[N+](=O)[O-]	58*	5	0	9	17	38*	-11	Scp1 DSF=5
CCC(C)(C)n1nnnc1C(c1ccc(C)cc1)N1CCN(Cc2ccc3c(c2)OCO3)CC1 (stereo unspecified)	66*	-11	1	-1	2	-17	-21
COCP(=O)(c1ccccc1)c1ccccc1	-6	-4	5	0	4	.	.
O=C(Nc1nc(-c2ccco2)c(-c2ccco2)s1)C1CC(=O)N(c2ccc3c(c2)OCCO3)C1 (stereo unspecified)	82*	12	27	39	72*	57*	-14	Scp1 DSF=13*
COc1ccc(/C=N/N=C2/NC(=O)C(CC(=O)O)S2)cc1OCc1ccccc1Cl (stereo unspecified)	81*	1	7	-1	3	72*	-4	Scp1 DSF=-5
O=C1CC(C(=O)N2CCN(c3ccccc3O)CC2)CN1Cc1ccccc1 (stereo unspecified)	0	0	4	0	-3	.	.
COc1ccc(Cc2c(-c3ccc(OC)c(OC)c3)nc3ccc(C)cn23)c(C)c1	.	-3	-7	3	-2	.	.
Cc1ccc(S(=O)(=O)N(C)CC(=O)NNC(=O)CCNS(=O)(=O)c2cccc(C)c2)cc1	-9	1	3	-1	1	.	.
O=C(COc1ccc(OCc2ccccc2)cc1)NC1CCOC1=O (stereo unspecified)	85*	-1	2	-2	-2	-19	-19
O=C(CCCCCNC(=O)c1ccccc1)N/N=C/c1ccccc1O	-8	-3	2	-2	2	.	.
Cc1ccc(S(=O)(=O)N2CCN(C(=O)COC(=O)CCOc3ccccc3C)CC2)c(C)c1	66*	0	0	0	-1	86*	-17	Scp1 DSF=-20
SMILES	Scp1 inh	STEP inh	SUMO1-SIM PPI	LMPTP block	DNMT1 inh	Scp-1 conf	Scp-1 MG ctr	others
O=C(Cn1cnc2c(nnn2-c2cccc(Cl)c2)c1=O)NCc1ccccc1	53*	8	7	33	34	62*	-18	Scp1 DSF=-5
N#Cc1c(-c2ccccc2)cc(-c2ccccc2)nc1SCCC(=O)O	-7	4	-1	4	-4	.	.
O=C(N/N=C/c1ccncc1)c1ccc(NC(=O)c2cccc(Cl)c2)cc1	68*	31	5	10	-11	35*	-16	Scp1 DSF=15*
CCNC(=O)C1CCCN(C(=O)c2ccc(N(C)C)cc2)CC1 (stereo unspecified)	.	-2	-3	-1	3	.	.
CCC(CO)N=CC1=C(O)CC(C)(C)CC1=O (stereo unspecified)	4	2	1	1	4	.	.
COc1ccc(-c2ccc3nncn3c2)cn1	.	0	-12	-2	2	.	.
Cc1ccc(-c2nc3ccc(C(=O)O)cc3nc2-c2ccc(C)cc2)cc1	61*	1	-24	0	-1	27	-9
CNC(=O)C(=O)Nc1ccc2c(c1)N(S(=O)(=O)c1cccs1)CCC2	54*	-2	7	0	0	-22	-18
